From article PMC8760560 (iScience, 2021)

How the values were obtained:
[1] = tested on: NAADP-evoked Ca^2+ release; settings: data from a recent screen against NAADP action; ref Gunaratne et al., 2018; cited from earlier work
[2] = tested on: cADPR-evoked Ca^2+ release; test: cADPR-evoked Ca2+ release in sea urchin egg homogenate; format: biochemical, Strongylocentrotus purpuratus; settings: for mode of inhibition of cADPR action: cADPR concentration-response curves at increasing inhibitor concentrations; for inhibition of cADPR-evoked Ca2+ signals: primary screen, 6 min preincubation
Method in brief: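 Primary screen in S. purpuratus egg homogenate, loaded with Ca2+ and 3 μM fluo-3 at 17°C and diluted stepwise to 1.25% over 3 h. Fluo-3 was read at ex 485/em 525 nm. Library compounds at 25 μM final were preincubated for 6 min (35 cycles), then cADPR 300 nM final was added. Screens ran in singlicate or duplicate, with Z' calculated from vehicle and cADPR responses.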

[3] = molecular target: RyR1 (Sus scrofa, UniProt P16960); test: [3H]-ryanodine binding to skeletal SR vesicles; set-up: species or system porcine
Sequence of RyR1 (P16960 whole entry): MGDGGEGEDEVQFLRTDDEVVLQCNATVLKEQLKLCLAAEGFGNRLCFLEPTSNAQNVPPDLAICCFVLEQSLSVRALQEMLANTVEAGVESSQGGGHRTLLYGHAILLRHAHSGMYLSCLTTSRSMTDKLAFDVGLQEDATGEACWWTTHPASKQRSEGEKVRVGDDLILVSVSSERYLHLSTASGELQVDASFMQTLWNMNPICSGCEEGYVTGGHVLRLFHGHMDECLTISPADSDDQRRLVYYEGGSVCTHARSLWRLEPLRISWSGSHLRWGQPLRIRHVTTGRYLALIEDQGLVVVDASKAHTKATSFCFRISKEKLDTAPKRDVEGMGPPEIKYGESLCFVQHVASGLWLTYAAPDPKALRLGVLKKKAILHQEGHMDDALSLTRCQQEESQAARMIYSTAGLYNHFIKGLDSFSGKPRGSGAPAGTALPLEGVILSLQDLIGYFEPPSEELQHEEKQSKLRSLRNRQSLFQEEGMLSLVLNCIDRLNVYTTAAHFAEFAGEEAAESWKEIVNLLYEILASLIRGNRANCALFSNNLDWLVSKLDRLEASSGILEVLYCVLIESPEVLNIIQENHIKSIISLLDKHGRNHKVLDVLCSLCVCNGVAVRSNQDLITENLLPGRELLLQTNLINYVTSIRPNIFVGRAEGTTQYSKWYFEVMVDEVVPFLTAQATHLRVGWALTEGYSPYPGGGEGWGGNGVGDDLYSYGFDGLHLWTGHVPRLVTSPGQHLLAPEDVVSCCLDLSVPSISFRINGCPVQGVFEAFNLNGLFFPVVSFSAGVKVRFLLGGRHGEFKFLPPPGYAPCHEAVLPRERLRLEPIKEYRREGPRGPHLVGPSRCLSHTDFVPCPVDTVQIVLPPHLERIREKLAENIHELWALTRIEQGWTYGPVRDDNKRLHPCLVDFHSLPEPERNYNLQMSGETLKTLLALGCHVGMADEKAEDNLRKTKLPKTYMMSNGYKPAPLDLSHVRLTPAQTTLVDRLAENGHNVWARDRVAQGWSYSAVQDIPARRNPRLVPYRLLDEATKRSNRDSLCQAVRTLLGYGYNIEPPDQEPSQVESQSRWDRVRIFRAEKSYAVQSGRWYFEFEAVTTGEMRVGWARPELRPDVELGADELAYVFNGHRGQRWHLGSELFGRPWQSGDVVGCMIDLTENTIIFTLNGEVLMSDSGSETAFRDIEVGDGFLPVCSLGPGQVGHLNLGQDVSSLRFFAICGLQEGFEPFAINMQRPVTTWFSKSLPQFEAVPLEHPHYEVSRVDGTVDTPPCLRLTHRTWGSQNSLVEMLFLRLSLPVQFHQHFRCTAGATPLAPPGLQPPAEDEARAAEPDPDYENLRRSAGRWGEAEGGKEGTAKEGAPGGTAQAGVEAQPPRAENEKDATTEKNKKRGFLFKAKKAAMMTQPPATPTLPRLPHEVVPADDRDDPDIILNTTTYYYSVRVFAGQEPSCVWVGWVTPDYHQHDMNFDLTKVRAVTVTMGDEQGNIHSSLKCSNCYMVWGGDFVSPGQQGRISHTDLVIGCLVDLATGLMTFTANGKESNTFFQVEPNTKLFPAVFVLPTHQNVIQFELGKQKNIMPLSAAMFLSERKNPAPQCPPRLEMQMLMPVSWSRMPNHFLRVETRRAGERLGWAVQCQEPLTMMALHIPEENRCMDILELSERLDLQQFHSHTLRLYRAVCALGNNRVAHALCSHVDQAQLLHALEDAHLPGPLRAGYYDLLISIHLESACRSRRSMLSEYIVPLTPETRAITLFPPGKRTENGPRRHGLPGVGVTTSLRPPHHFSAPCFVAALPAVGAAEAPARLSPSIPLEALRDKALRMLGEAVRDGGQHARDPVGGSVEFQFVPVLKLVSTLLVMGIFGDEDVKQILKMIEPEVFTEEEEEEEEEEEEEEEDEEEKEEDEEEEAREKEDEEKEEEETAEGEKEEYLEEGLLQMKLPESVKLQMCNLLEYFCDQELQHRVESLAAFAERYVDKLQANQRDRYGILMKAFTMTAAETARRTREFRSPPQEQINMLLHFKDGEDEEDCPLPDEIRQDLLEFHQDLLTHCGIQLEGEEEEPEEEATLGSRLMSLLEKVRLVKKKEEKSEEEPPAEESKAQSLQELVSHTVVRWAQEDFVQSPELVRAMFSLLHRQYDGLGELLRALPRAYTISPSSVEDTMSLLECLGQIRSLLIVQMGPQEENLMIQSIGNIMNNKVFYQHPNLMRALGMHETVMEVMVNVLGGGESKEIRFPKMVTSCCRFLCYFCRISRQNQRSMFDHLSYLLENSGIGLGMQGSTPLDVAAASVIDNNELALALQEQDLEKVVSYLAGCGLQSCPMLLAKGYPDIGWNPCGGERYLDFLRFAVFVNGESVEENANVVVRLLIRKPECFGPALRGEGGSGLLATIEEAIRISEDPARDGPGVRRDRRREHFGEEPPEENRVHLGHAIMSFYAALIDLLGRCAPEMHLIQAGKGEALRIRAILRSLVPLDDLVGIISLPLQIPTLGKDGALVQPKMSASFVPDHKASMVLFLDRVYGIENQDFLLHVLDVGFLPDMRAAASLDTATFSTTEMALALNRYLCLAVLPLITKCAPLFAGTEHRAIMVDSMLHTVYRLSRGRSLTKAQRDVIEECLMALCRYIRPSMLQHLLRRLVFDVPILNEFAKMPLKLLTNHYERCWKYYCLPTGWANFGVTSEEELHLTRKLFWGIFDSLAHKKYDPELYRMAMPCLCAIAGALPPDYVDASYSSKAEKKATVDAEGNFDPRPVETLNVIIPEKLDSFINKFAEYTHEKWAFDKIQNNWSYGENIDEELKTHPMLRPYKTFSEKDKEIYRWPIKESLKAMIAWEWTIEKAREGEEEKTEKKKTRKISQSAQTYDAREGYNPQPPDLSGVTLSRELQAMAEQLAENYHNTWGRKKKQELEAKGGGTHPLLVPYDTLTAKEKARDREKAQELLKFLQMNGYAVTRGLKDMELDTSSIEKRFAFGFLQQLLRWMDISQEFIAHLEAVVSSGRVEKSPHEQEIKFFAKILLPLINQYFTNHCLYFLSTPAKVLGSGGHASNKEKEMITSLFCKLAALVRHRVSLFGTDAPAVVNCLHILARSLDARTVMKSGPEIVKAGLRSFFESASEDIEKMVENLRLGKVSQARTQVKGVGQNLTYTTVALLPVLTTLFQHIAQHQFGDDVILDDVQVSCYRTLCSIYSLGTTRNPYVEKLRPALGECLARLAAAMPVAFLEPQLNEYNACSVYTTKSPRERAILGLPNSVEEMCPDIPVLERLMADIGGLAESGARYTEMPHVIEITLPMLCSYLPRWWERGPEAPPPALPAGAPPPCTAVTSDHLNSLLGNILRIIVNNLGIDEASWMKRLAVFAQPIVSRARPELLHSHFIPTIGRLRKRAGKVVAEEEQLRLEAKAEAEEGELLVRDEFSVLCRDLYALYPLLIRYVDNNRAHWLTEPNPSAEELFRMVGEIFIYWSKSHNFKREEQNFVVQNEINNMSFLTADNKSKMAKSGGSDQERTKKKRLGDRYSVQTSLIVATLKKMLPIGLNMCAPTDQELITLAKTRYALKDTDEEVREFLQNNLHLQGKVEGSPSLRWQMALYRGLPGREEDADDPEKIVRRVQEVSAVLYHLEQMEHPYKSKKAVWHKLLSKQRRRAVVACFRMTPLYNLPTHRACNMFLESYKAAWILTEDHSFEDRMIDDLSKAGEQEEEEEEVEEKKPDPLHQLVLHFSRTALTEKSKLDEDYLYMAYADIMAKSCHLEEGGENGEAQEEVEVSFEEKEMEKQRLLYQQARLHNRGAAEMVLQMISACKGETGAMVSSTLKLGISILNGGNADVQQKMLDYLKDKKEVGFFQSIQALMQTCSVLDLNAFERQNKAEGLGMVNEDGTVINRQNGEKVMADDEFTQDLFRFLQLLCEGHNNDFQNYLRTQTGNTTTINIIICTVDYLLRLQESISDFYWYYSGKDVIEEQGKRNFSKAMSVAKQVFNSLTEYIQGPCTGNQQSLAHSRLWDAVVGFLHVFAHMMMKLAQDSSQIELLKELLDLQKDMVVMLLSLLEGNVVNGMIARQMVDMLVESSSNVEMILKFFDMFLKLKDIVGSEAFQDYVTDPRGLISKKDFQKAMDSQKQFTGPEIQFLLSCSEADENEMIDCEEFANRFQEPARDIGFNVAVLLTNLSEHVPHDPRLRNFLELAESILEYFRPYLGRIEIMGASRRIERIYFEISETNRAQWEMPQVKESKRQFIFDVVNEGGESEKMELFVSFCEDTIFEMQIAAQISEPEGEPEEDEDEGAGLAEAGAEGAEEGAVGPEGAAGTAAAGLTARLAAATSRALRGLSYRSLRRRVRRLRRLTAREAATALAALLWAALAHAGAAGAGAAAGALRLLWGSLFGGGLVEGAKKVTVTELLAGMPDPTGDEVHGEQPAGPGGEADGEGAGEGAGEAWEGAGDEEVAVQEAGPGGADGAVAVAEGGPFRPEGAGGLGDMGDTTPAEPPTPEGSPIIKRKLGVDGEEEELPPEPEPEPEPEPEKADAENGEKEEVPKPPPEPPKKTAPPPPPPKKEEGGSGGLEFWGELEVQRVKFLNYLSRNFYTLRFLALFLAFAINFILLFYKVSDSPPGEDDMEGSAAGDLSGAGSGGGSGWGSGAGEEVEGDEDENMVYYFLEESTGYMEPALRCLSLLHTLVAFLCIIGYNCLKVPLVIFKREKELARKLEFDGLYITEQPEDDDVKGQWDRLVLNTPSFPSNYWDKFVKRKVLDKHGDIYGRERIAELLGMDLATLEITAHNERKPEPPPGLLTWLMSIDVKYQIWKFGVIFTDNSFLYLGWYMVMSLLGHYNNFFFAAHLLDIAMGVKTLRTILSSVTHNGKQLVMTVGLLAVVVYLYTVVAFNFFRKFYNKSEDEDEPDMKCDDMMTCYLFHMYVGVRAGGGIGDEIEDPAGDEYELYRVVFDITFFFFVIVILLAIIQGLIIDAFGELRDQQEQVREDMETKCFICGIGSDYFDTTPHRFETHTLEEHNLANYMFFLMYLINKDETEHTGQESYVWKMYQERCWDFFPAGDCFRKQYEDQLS
Method in brief: (§1)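 Porcine SR vesicles, skeletal (1 mg/mL, 10 nM [3H]-ryanodine) and cardiac (3 mg/mL, 7.5 nM [3H]-ryanodine), were incubated for 3 h at 37°C with test compound or 0.02% DMSO. The pH 7.0 K-PIPES buffer contained 150 mM KCl, 0.1 μM calmodulin, GSH, DTT, 1 mM EGTA and CaCl2 giving 100 nM or 30 μM free Ca2+. Non-specific binding was defined with 40 μM unlabeled ryanodine. Bound ligand was filtered and counted by scintillation, and expressed relative to DMSO. Three SR batches, triplicates.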

[4] = molecular target: RyR2 (Sus scrofa, UniProt A0A5G2R1W3); test: [3H]-ryanodine binding to cardiac SR vesicles; set-up: species or system porcine
Method in brief: as §1

[5] = tested on: IP3-evoked Ca^2+ release; test: IP3-evoked Ca2+ release in sea urchin egg homogenate; format: biochemical, Strongylocentrotus purpuratus; settings: IP3 500 nM; at concentrations completely inhibiting cADPR-evoked signals
[6] = tested on: cADPR-sensitive Ca^2+ stores; format: biochemical, Strongylocentrotus purpuratus; settings: ≤100μM
[7] = tested on: RyRs (caffeine-evoked Ca^2+ release); test: caffeine-evoked Ca2+ release in sea urchin egg homogenate; format: biochemical, Strongylocentrotus purpuratus; settings: caffeine 15 mM
Method in brief: (§2)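 Fluo-3-loaded S. purpuratus egg homogenate (1.25%, pH 7.2 intracellular-like medium, 17°C loading) was preincubated with increasing test compound concentrations. Release was then evoked by cADPR 300 nM, caffeine 15 mM or ryanodine 100 μM, with fluorescence read at ex 485/em 525 nm. Concentration-response data came from three independent biological experiments with four technical replicates each.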

[8] = tested on: RyRs (ryanodine-evoked Ca^2+ release); test: ryanodine-evoked Ca2+ release in sea urchin egg homogenate; format: biochemical, Strongylocentrotus purpuratus; settings: ryanodine 100 μM
Method in brief: as §2

[9] = tested on: U2OS cells; test: cADPR microinjection into single U2OS cells expressing GCaMP-6M; format: cell-based, human; settings: 5 μM preincubation; cADPR 30 μM pipette concentration
Method in brief: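 U2OS cells were transfected with GCaMP-6M two days prior, seeded on collagen dishes and perfused with Ca2+-free HBSS. Cells in 5 μM test compound or 0.05% DMSO were microinjected with intracellular buffer (110 mM KCl, 10 mM NaCl, 20 mM HEPES, pH 7.2) containing vehicle or cADPR, giving about 300 nM intracellular. Spinning-disk imaging (ex 488 nm) gave peak ΔF/F0 and area under curve. Data from three independent experiments, mean ± stdev.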

[10] = tested on: NAADP-evoked Ca^2+ release; test: NAADP-evoked Ca2+ release in sea urchin egg homogenate; format: biochemical, Strongylocentrotus purpuratus; settings: NAADP 200 nM; at concentrations completely inhibiting cADPR-evoked signals
[11] = tested on: human induced pluripotent stem cells (iPSCs); test: cardiomyocyte differentiation of induced pluripotent stem cells; format: cell-based; settings: 1 μM for 5 days, versus control cultures
Method in brief: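 Human iPSCs derived from dermal fibroblasts were grown on Matrigel in mTeSR1 and differentiated by Wnt modulation (CHIR, then 5 μM IWP-4 at day 3). From day 0 they received 1 μM test compound (from a 10 mM DMSO stock) or DMSO for 23 h or 5 days. Troponin T-positive cells per Hoechst-stained nuclei were counted at day 8 or 15. Western blot troponin T was normalized to GAPDH as % vehicle. Three independent experiments, mean ± stdev.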

[12] = tested on: mouse embryonic stem (ES) cells; settings: 100 μM; ref Wei et al., 2012; cited from earlier work

For `NC(=S)c1ccc[n+]([C@@H]2O[C@H](COP(=O)([O-])OP(=O)(O)OC[C@H]3O[C@@H](n4cnc5c(N)ncnc54)[C@H](OP(=O)(O)O)[C@@H]3O)[C@@H](O)[C@H]2O)c1` [thio-NADP], the “effect on NAADP-evoked Ca2+ responses in screen” value [1] is listed as “selectively desensitized”.

For `CNc1ccc2oc(C[C@H]3O[C@@]4(CC[C@H]3C)O[C@H]([C@H](C)C(=O)c3ccc[nH]3)[C@H](C)C[C@H]4C)nc2c1C(=O)O` [A23187], the “effect on NAADP-evoked Ca2+ responses in screen” value [1] is listed as “inhibited” and the “effect on cADPR-evoked Ca2+ responses in primary screen” value ([2]; 25 μM, positive control) is listed as “inhibited”.

In the case of `N=c1c2ncn3c2ncn1[C@@H]1O[C@H](COP(=O)(O)OP(=O)(O)OC[C@H]2O[C@@H]3[C@H](O)[C@@H]2O)[C@@H](O)[C@H]1O` [cADPR, cyclic adenosine 5′-diphosphate ribose], the “effect on [3H]-ryanodine binding” value ([3]; contracting 30 μM free Ca2+) is reported as “did not elicit any effects”, the “effect on [3H]-ryanodine binding” value ([3]; relaxed 100 nM free Ca2+) is reported as “did not elicit any effects” and the “effect on [3H]-ryanodine binding” value ([4]; contracting 30 μM free Ca2+) is reported as “did not elicit any effects”. The “effect on [3H]-ryanodine binding” value ([4]; relaxed 100 nM free Ca2+) was “did not elicit any effects”.

In the case of `N=c1c2cc(Br)n3c2ncn1[C@@H]1O[C@H](COP(=O)(O)OP(=O)(O)OC[C@H]2O[C@@H]3C(O)[C@H]2O)C(O)C1O` (some centres unmarked) [8-Br-7-deaza-cADPR], the “mode of inhibition of cADPR action” value [2] is reported as “competitive inhibitors”.

With `COC(=O)C1=C(C)NC(C)=C(C(=O)OC)C1c1ccccc1[N+](=O)[O-]` [nifedipine, dimethyl 2,6-dimethyl-4-(2-nitrophenyl)-1,4-dihydropyridine-3,5-dicarboxylate] the “inhibition of cADPR-evoked Ca2+ signals” value ([2]; 25 μM) was ~3%.

With `CC1=C(C(=O)OC2CCCCC2)C(c2ccc([N+](=O)[O-])cc2)C2=C(CC(C)(C)CC2=O)N1` (centres unmarked) [FLI-06, cyclohexyl 2,7,7-trimethyl-4-(4-nitrophenyl)-5-oxo-1,4,5,6,7,8-hexahydroquinoline-3-carboxylate] the “effect on [3H]-ryanodine binding” value ([3]; contracting 30 μM free Ca2+) was “inhibited”, the “effect on [3H]-ryanodine binding” value ([3]; relaxed 100 nM free Ca2+) was “inhibited” and the “effect on IP3-evoked Ca2+ release” value [5] was “did not impact”. The “intrinsic agonist activity (Ca2+ elevation without cADPR)” value [6] was “did not result from any intrinsic agonist activity”, the “effect on caffeine-evoked Ca2+ release” value [7] was “blocked” and the “effect on ryanodine-evoked Ca2+ release” value [8] was “blocked”. For the same compound, the “effect on cADPR-evoked Ca2+ transient” value [9] was “reduced”, the “effect on NAADP-evoked Ca2+ release” value [10] was “did not impact” and the “effect on cADPR-evoked Ca2+ signals” value ([2]; cADPR 300 nM) was “blocked”. The “mode of inhibition of cADPR action” value [2] was “non-competitive inhibition”, the IC50 ([2]; read-out: IC50, inhibition of cADPR-evoked Ca2+ release, sea urchin egg homogenate, cADPR 300 nM) was 260 ± 23 nM and the “effect on [3H]-ryanodine binding” value ([4]; contracting 30 μM free Ca2+) was “inhibited”. The “effect on [3H]-ryanodine binding” value ([4]; relaxed 100 nM free Ca2+) was “inhibited”, the contraction phenotype [11] was “earlier contraction phenotype” and the “expression of cardiomyocyte-specific troponin T” value [11] was “enhanced expression”.

In the case of 8-Br-cADPR, the “effect on generation of cardiomyocytes” value [12] is given as “promoted the generation of cardiomyocytes”.

In the case of `COCCOC(=O)C1=C(C)NC(C)=C(C(=O)OC(C)C)C1c1cccc([N+](=O)[O-])c1` (centres unmarked) [nimodipine, 3-O-(2-methoxyethyl) 5-O-propan-2-yl 2,6-dimethyl-4-(3-nitrophenyl)-1,4-dihydropyridine-3,5-dicarboxylate], the “inhibition of cADPR-evoked Ca2+ signals” value ([2]; 25 μM) is reported as ~5%.
